These results are taken from ChEMBL document CHEMBL3259608, “Synthesis of a terphenyl substituted 4-aza-2,3-didehydropodophyllotoxin analogues as inhibitors of tubulin polymerization and apoptosis inducers” (Bioorg Med Chem, 2014).

Holding throughout (type): functional, cell-based
One assay concerns HT-29. The experiment in a line: Anticancer activity against human HT-29 cells after 48 hrs by MTT assay. The settings on record: HT-29, 48 h. The gist of the method: (§1)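 MTT assay: 1×10⁴ cells/well seeded in DMEM with 10% FBS, 24 h at 37°C in CO₂ before dosing. Compounds diluted in medium, vehicle control included, 48 h exposure. MTT (5 mg/mL stock) added for 4 h, formazan dissolved in DMSO, absorbance read at 540 nm. IC50 averaged from three individual experiments.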
(In general: Tetrazolium dyes change colour on reduction, which living cells bring about.)

Another assay concerns DU-145. The experiment in a line: Anticancer activity against human DU145 cells after 48 hrs by MTT assay. The settings on record: DU-145, 48 h. An outline of the steps:
as §1

The subject of a further assay is A549. The assay is described as follows: Anticancer activity against human A549 cells after 48 hrs by MTT assay. The settings on record: A549, 48 h. The gist of the method:
as §1

Another assay relates to ACHN. The assay is described as follows: Anticancer activity against human ACHN cells after 48 hrs by MTT assay. An outline of the steps:
as §1

For another assay, the system named is HeLa. The experiment in a line: Anticancer activity against human HeLa cells after 48 hrs by MTT assay. The gist of the method: as §1

As a reminder, the IC50 is the concentration needed to halve the response being measured. Lower therefore signals greater potency. For `O=C1OCC2=C1C(c1ccc(-c3ccc(-c4ccc(C(F)(F)F)cc4)cc3)cc1)c1c(-c3ccccc3)n[nH]c1N2` (stereo not given), the IC50 amounted to 8.51 µM with HT-29; 6.45 µM with DU-145; 5.75 µM in the assay with A549; 5.24 µM in the assay with ACHN; 6.16 µM in the assay on HeLa.

Regarding `O=C1OCC2=C1C(c1ccc(-c3ccc(-c4cc(F)cc(F)c4)cc3)cc1)c1cc3[nH]ccc3cc1N2` (stereo not given), the IC50 amounted to 6.45 µM with HT-29; 8.7 µM in the assay with DU-145; 5.49 µM with A549; 5.75 µM with ACHN; 8.51 µM in the assay on HeLa.

With `O=C1OCC2=C1C(c1ccc(-c3ccc(-c4cc(F)cc(Cl)c4)cc3)cc1)c1cc3[nH]ccc3cc1N2` (stereo not given), the IC50 in the assay on HT-29 turned out to be 8.7 µM; in the assay on DU-145, 4.78 µM; in the assay on A549, 2.55 µM; with ACHN it was 2.95 µM; with HeLa, 3.16 µM.

With `O=C1OCC2=C1C(c1ccc(-c3ccc(-c4ccc(F)cc4)cc3)cc1)c1cc3[nH]ccc3cc1N2` (stereo not given), the IC50 with HT-29 is 8.91 µM; with DU-145, 7.24 µM; in the assay on A549, 4.36 µM; in the assay with ACHN, 5.75 µM; in the assay with HeLa, 9.54 µM.

On to `O=C1OCC2=C1C(c1ccc(-c3ccc(-c4cc(F)c(F)c(F)c4)cc3)cc1)c1cc3[nH]ccc3cc1N2` (stereo not given), for which the IC50 in the assay with HT-29 came to 6.6 µM; with DU-145, 13.2 µM; with A549, 5.49 µM; with ACHN it was 6.45 µM; with HeLa, 10.5 µM.

As to `O=C1OCC2=C1C(c1ccc(-c3ccc(-c4cc(F)cc(Cl)c4)cc3)cc1)c1c(-c3ccccc3)n[nH]c1N2` (stereo not given), the IC50 with HT-29 was determined as 6.3 µM; with DU-145, 5.75 µM; in the assay on A549, 2.88 µM; in the assay on ACHN it was 3.16 µM; in the assay on HeLa, 6.02 µM.

For the molecule `O=C1OCC2=C1C(c1ccc(-c3ccc(-c4cc(F)cc(Cl)c4)cc3)cc1)c1c(ccc3cn[nH]c13)N2` (stereo not given), the IC50 with HT-29 was 9.42 µM; with DU-145, 12.6 µM; in the assay on A549, 7.41 µM; in the assay on ACHN, 9.33 µM; in the assay with HeLa, 7.53 µM.

Consider `O=C1OCC2=C1C(c1ccc(-c3ccc(-c4ccc(C(F)(F)F)cc4)cc3)cc1)c1c(ccc3cn[nH]c13)N2` (stereo not given), for which the half-inhibitory concentration (IC50) in the assay on HT-29 was determined as 2.39 µM; in the assay on DU-145, 4.89 µM; in the assay on A549, 1.16 µM; in the assay on ACHN, 2.75 µM; in the assay with HeLa it was 7.09 µM.

Regarding `O=C1OCC2=C1C(c1ccc(-c3ccc(-c4cc(F)c(F)c(F)c4)cc3)cc1)c1c(ccc3cn[nH]c13)N2` (stereo not given), the IC50 with HT-29 turned out to be 8.91 µM; with DU-145, 6.91 µM; with A549 it was 3.98 µM; in the assay with ACHN it was 7.41 µM; in the assay with HeLa, 5.49 µM.

Take `O=C1OCC2=C1C(c1ccc(-c3ccc(-c4ccc(F)cc4)cc3)cc1)c1c(-c3ccccc3)n[nH]c1N2` (stereo not given): the IC50 amounted to 3.31 µM with HT-29; 4.16 µM with DU-145; 1.47 µM in the assay on A549; 2.18 µM in the assay with ACHN; 3.8 µM with HeLa.

For `O=C1OCC2=C1C(c1ccc(-c3ccc(-c4cc(F)cc(F)c4)cc3)cc1)c1c(-c3ccccc3)n[nH]c1N2` (stereo not given), the IC50 was determined as 5.83 µM with HT-29; 10 µM in the assay with DU-145; 6.72 µM in the assay on A549; 14.1 µM in the assay with ACHN; 8.12 µM in the assay with HeLa.

Turning to `O=C1OCC2=C1C(c1ccc(-c3ccc(-c4ccc(F)cc4)cc3)cc1)c1c(ccc3cn[nH]c13)N2` (stereo not given), the IC50 turned out to be 1.69 µM in the assay with HT-29; 1.44 µM with DU-145; 0.95 µM with A549; 1.47 µM in the assay with ACHN; 1.94 µM in the assay with HeLa.

`O=C1OCC2=C1C(c1ccc(-c3ccc(-c4cc(F)c(F)c(F)c4)cc3)cc1)c1c(-c3ccccc3)n[nH]c1N2` (stereo not given): the IC50 in the assay on HT-29 was 6.45 µM; in the assay on DU-145 it was 6.5 µM; in the assay with A549, 4.36 µM; in the assay on ACHN, 7.52 µM; in the assay on HeLa, 7.07 µM.
